From ChEMBL document CHEMBL1795344, “Design, synthesis and antitumor evaluation of phenyl N-mustard-quinazoline conjugates” (Bioorg Med Chem, 2011)
The source made the active and inactive calls. The calls are words filed in the database; no cut-off is given here.

Legend:
MX1 = assay: Cytotoxicity against human MX1 cells after 72 hrs by SRB assay; type: functional, cell-based; details: MX1, 72 h
Outline: (§1)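 MX-1 and HCT-116 solid tumor cells were exposed 72 h, with growth read by SRB staining on a microplate spectrophotometer. IC50 came from median-effect analysis of dose-effect data at six or seven concentrations.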

CCRF-CEM [1] = assay: Ratio of IC50 for human taxol-resistant CCRF-CEM cells to IC50 for human CCRF-CEM cells; type: functional
CCRF-CEM [2] = assay: Cytotoxicity against human CCRF-CEM cells after 72 hrs by XTT assay; type: functional, cell-based
Outline: (§2)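 CCRF-CEM and its Taxol- and vinblastine-resistant sublines were incubated 72 h, then given phenazine methosulfate-XTT for 6 h at 37 °C. Absorbance was read at 450 and 630 nm. IC50 came from median-effect analysis of dose-effect data at six or seven concentrations.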

HCT-116 = assay: Cytotoxicity against human HCT116 cells after 72 hrs by SRB assay; type: functional, cell-based; details: HCT-116, 72 h; outline: as §1
PC-3 = assay: Cytotoxicity against human PC3 cells after 72 hrs by Alamar blue assay; type: functional, cell-based; details: PC-3, 72 h
Outline: (§3)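 H1299 and PC3 cells were exposed 72 h, then given Alamar blue for 6 h at 37 °C. Absorbance was read at 570 and 600 nm. IC50 came from median-effect analysis of dose-effect data at six or seven concentrations.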

CCRF-CEM [3] = assay: Ratio of IC50 for human vinblastine-resistant CCRF-CEM cells to IC50 for human CCRF-CEM cells; type: functional
CCRF-CEM [4] = assay: Cytotoxicity against human vinblastine-resistant CCRF-CEM cells after 72 hrs by XTT assay; type: functional, cell-based; outline: as §2
CCRF-CEM [5] = assay: Cytotoxicity against human taxol-resistant CCRF-CEM cells after 72 hrs by XTT assay; type: functional, cell-based; outline: as §2
[6] = Cytotoxicity against human H1299 cells after 72 hrs by Alamar blue assay; type: functional, cell-based; details: NCI-H1299, 72 h; outline: as §3
Nucleic Acid = assay: Induction of pEGFP-N1 plasmid DNA interstrand cross-linking at 1 to 20 uM by alkaline agarose gel shift assay; type: nucleic-acid assay
Outline: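 pEGFP-N1 plasmid DNA (1500 ng) was incubated with compound (1, 10, 20 μM) in 3 mM NaCl/1 mM sodium phosphate pH 7.4/1 mM EDTA for 2 h at 37 °C. It was then BamHI-linearized, ethanol-precipitated and denatured in 0.5 N NaOH-10 mM EDTA. Samples were run on a 0.8% alkaline agarose gel at 4 °C, 18 V for 22 h, stained with ethidium bromide.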

Compound	IC50 (MX1) [µM]	Ratio IC50 (CCRF-CEM [1])	IC50 (CCRF-CEM [2]) [µM]	IC50 (HCT-116) [µM]	IC50 (PC-3) [µM]	Ratio IC50 (CCRF-CEM [3])	IC50 (CCRF-CEM [4]) [µM]	IC50 (CCRF-CEM [5]) [µM]	IC50 [6] [µM]	Activity (Nucleic Acid)
COc1cccc(Nc2ncnc3ccc(NC(=O)Nc4ccc(N(CCCl)CCCl)cc4)cc23)c1	2.59	2.71	1.32	2.44	9.44	2.56	3.38	3.58	8.79	–
COc1cc(Nc2ncnc3ccc(NC(=O)Nc4ccc(N(CCCl)CCCl)cc4)cc23)cc(OC)c1OC	4.02	32.42	0.38	2.24	11	64.5	24.5	12.3	10.3	–
COc1ccc(Nc2ncnc3ccc(NC(=O)Nc4ccc(N(CCCl)CCCl)cc4)cc23)cc1Cl	5.51	4.17	0.8	5.27	8.02	4.68	3.75	3.34	6.94	Active
O=C(Nc1ccc(N(CCCl)CCCl)cc1)Nc1ccc2ncnc(Nc3ccc(Oc4ccccc4)cc3)c2c1	8.47	1.67	4.77	12.4	–	2.28	10.9	7.99	–	–
CC[C@]1(O)C[C@@H]2CN(CCc3c([nH]c4ccccc34)[C@@](C(=O)OC)(c3cc4c(cc3OC)N(C)[C@H]3[C@@](O)(C(=O)OC)[C@H](OC(C)=O)[C@]5(CC)C=CCN6CC[C@]43[C@@H]65)C2)C1 [VINBLASTINE]	–	106.2	–	–	–	679.5	–	–	–	–
O=C(Nc1ccc(N(CCCl)CCCl)cc1)Nc1ccc2ncnc(Nc3ccc(Cl)c(Cl)c3)c2c1	6.45	2.16	2.6	2.79	–	2.6	6.75	5.61	–	–
O=C(Nc1ccc(N(CCCl)CCCl)cc1)Nc1ccc2ncnc(Nc3cccc(C(F)(F)F)c3)c2c1	5.3	1.15	3.97	5.97	–	1.17	4.68	4.57	–	–
CC(=O)O[C@H]1C(=O)[C@@]2(C)[C@H]([C@H](OC(=O)c3ccccc3)[C@]3(O)C[C@H](OC(=O)[C@H](O)[C@@H](NC(=O)c4ccccc4)c4ccccc4)C(C)=C1C3(C)C)[C@]1(OC(C)=O)CO[C@@H]1C[C@@H]2O [PACLITAXEL]	–	143	–	–	–	423	–	–	–	–
C#Cc1cccc(Nc2ncnc3ccc(NC(=O)Nc4ccc(N(CCCl)CCCl)cc4)cc23)c1	6.27	4.58	0.5	3.47	–	4.66	2.33	2.29	–	–
